Measured values: ChEMBL document CHEMBL2321692, “De novo fragment design: a medicinal chemistry approach to fragment-based lead generation” (J Med Chem, 2013)
pIC50, pKd: −log10 of the molar value.

Tests used:
[1] = Binding affinity to HCV NS5B570n-BK expressed in Escherichia coli by surface plasma resonance assay; type: cell-free, Hepatitis C virus (isolate BK)
How it was run: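 Kinetic dissociation constant (K_D) measured against genotype 1b NS5B polymerase, BK strain, by surface plasmon resonance.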

[2] = system: Hepatitis C virus; experiment: Inhibition of HCV NS5B570n-Con1 expressed in Escherichia coli assessed as radiolabeled nucleotide monophosphate incorporation into acid-insoluble RNA products after 2 hrs by scintillation counting analysis; set-up: species or system Hepacivirus hominis; settings: Con1, 2 h
How it was run: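 IC₅₀ in the NS5B polymerase enzyme assay using genotype 1b NS5B, Con1 strain.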

[3] = Inhibition of HCV NS5B570n-BK expressed in Escherichia coli assessed as radiolabeled nucleotide monophosphate incorporation into acid-insoluble RNA products after 2 hrs by scintillation counting analysis; set-up: species or system Hepatitis C virus (isolate BK)

Row | SMILES | pIC50 [2] | pIC50 [3] | pKd [1]
1 | CC1NC(=O)N(Cc2ccc(C(C)(C)C)cc2)C1=O (configuration not stated) | 3.66 | – | 3.84
2 | CC(C)(C)c1cccc(-c2ccc[nH]c2=O)c1 | 5.40 | – | 5.24
3 | CC(C)(C)c1ccc(Cc2ccc[nH]c2=O)cc1 | 3.37 | – | –
4 | O=C1CNC(=O)N1Cc1ccc(Cl)c(Cl)c1 | < 3.00 | – | –
5 | CC(C)C1NC(=O)N(Cc2ccc(C(C)(C)C)cc2)C1=O (configuration not stated) | 4.68 | – | 4.74
6 | COc1ccc(-c2ccc[nH]c2=O)cc1C(C)(C)C | – | – | 6.24
7 | c1ccc(NNc2ncnc3[nH]ncc23)cc1 | – | 3.89 | 4.11

More lines, main results first:

Row | pIC50 [2] | pIC50 [3] | SMILES | pKd [1]
8 | 3.97 | – | CCC1NC(=O)N(Cc2ccc(C(C)(C)C)cc2)C1=O (configuration not stated) | 4.03
9 | 4.10 | – | Cc1ccccc1Oc1cccc(-c2ccc[nH]c2=O)c1 | –
10 | < 3.00 | – | O=C1CNC(=O)N1Cc1ccccc1 | –
11 | 3.44 | – | CC(C)(C)c1ccc(CN2C(=O)CNC2=O)cc1 | 3.40
